# This is a sample that favours compounds with a hit; in the whole collection about 5.9% have one here.
# HUVEC prolif 384: inhibitors of HUVEC proliferation, primary screen, cell-based, 384-well; AID 648, 2007; 86,000 tested, 1.1% active; CellTiter-Glo luminescence, 72 h; active compounds read low; viability, % at 10 µM (by protocol);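 active = viability at or below 30%; inactive = viability above 30%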;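 also: 100% = median luminescence of DMSO-only cell control wells on each plate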
# H69AR growth 86K: proliferation blockers of H69AR lung cancer cells, primary screen, cell-based, human, 86K library; 85,000 tested, 6% active; H69AR lung tumor viability, ATP luminescence, 72 h; active compounds read low; AID 598, 2007; viability, % at 10 µM;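 active = viability at or below 40%; inactive = viability above 40%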;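 also: multidrug resistant small cell line overexpressing MRP-1 efflux transporter; 100% = mean luminescence of untreated control wells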
# Pyk2 oligo antag: antagonists of Pyk2 self-association, primary screen, Q293 cells, FERM NanoBiT luminescence, HTS; Protein-tyrosine kinase 2-beta (Homo sapiens), Q14289; active compounds read low; z-score (the deposit names both 25 µM and 10 µM); 99,000 tested, 0.83% active; AID 1347419, 2020;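 active = Z-score of -3 or lower, scaled per plate to the spread of control and sample wells; inactive = z-score above -3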;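 also: negative z-score means lost luminescence so less FERM oligomerization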
# Fibroblast inh: antiproliferative effect on LL 47 fibroblasts – human, LL 47 cells, CellTiter-Glo luminescence, primary screen; viability, % at 10 µM; LL 47 human lung fibroblast viability, ATP luminescence; active compounds read low; 85,000 tested, 1.1% active;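 active = viability at or below 50% in the single dose screen; inactive = viability above 50%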;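 also: compound exposure lasted 72 h before the ATP readout; 100% = median luminescence of untreated cell-only wells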
#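 Material: human LL 47 lung fibroblast cells; quantity: 1,150 cells/well; medium: IMEM plus 15% FBS; doses: 0.1% DMSO in all compound wells; timing: overnight attachment after seeding, then 72 h compound exposure at 37 °C; detection: CellTiter-Glo luminescence; measure: % viability of median cell-only signal; controls: cell-only wells, no compound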
# Jurkat viability: cytotoxicity toward Jurkat T cells, primary screen, cytotoxicity control, cell-based, Jurkat E6.1, 60K MLSMR library; Jurkat E6.1 viability, ATP luminescence, 48 h; AID 463, 2006; 56,000 tested, 1.2% active; inhibition, % at 4 µM;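 active = inhibition above the mean inhibition of all tested compounds plus 3 SD, cut at about 28% in these data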
# MT1-MMP txn act: MT1-MMP promoter reporter activation – cell-based, luciferase luminescence, primary screen; HT1080 MT1-MMP promoter luciferase reporter, overnight; active compounds read high; activation factor at 10 µM; 86,000 tested, 0.16% active; AID 750, 2007;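 active = activation factor of at least 2 for MT1-MMP transcription at 10 µM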
# Active calls of the source: *; / = no result given.
SMILES,HUVEC prolif 384,H69AR growth 86K,Pyk2 oligo antag,Fibroblast inh,Jurkat viability,MT1-MMP txn act
CCn1c2ccccc2c2nnc(SCC(=O)Nc3ncccn3)nc21,105.5,99.6,1.15,/,-1.7,1
COC(=O)c1c(NC(=O)c2ccco2)sc(C(=O)Nc2ccc(F)cc2)c1C,34.5,3.6*,0.26,100.3,-4.2,1.2
Cc1ccc2c(c1)c1ncnc(N3CCC4(CC3)OCCO4)c1n2C,74.5,29.3*,/,89.6,-3.2,1.9
COC(=O)C1=C(Nc2ccc(C)cc2)C=C(C)C(C(=O)OC)C1c1cccc(OC)c1 (centres undefined),72.9,17.2*,-1.04,59.5,/,1
C=CCOc1ccc2nc(NC(=O)OC)[nH]c2c1,47.1,32.9*,-0.72,48.5*,/,0.4
CCn1cc(C(=O)NCc2ccc(Cl)cc2)c(=O)c2cc(S(=O)(=O)N3CCOCC3)ccc21,86.1,29.9*,/,90.2,2.4,1
COCCn1c(=NC(=O)CSCC(=O)Nc2cc(C)on2)sc2cc(C(=O)OC)ccc21,/,/,/,/,/,1
Cn1c(N/N=C/c2ccccc2)nc2sc3c(c2c1=O)CCC3,/,/,-0.16,/,/,/
CCC(=O)Nc1cc(NC(=O)CSc2ncc(-c3ccc(F)cc3)n2Cc2ccco2)ccc1C,85.1,64.0,0.46,92.9,5.3,2.1*
CCC(c1nnnn1CCOC)N(Cc1ccc(C)cc1)Cc1cc2cc(OC)ccc2[nH]c1=O (centres undefined),85.0,86.0,0.33,91.0,-6.8,1.1
O=C(OCC#CCSc1nnc(-c2cccc3ccccc23)o1)c1ccco1,80.3,30.3*,-0.87,83.2,/,1.1
COc1cccc(N2CCN(S(=O)(=O)c3ccc4nc(-c5ccccc5)[nH]c4c3)CC2)c1,60.0,12.9*,-1.28,96.6,11.0,/
O=C(NC(=O)c1ccncc1)NC(c1ccccc1)c1ccccc1,87.7,94.1,-1.18,94.4,/,1
CCCOc1ccc(-c2nc(C#N)c(NCCCn3ccnc3)o2)cc1,28.4*,50.1,-0.55,90.4,/,1.3
CC(Oc1ccc(F)cc1)C(=O)Nc1sc2c(c1C(=O)NCc1cccnc1)CCCC2 (centres undefined),/,/,-3.11*,/,/,/
COC(=O)c1cn(NC(=O)c2cccc(OC)c2)c(=O)c2ccccc12,85.7,93.0,-1.22,90.4,/,1.2
Cc1ccccc1NC(=O)CC1(c2ccc(N(C)C)cc2)C(=O)c2ccccc2C1=O,/,/,0.32,/,/,/
COC(=O)c1cc(OC)c(OC)cc1NC(=O)c1ccc(OC)cc1,/,/,-0.71,/,/,/
COc1cc(NC(=O)Nc2ccccc2)c(OC)cc1NC(=O)CN1CCCCC1,12.5*,41.4,0.21,96.4,-4.8,1.3
Cc1cccc(-c2nnc3n2N=C(c2ccccc2)CS3)c1,97.1,36.0*,-1.71,90.9,/,1
Cn1c(-c2sc3ccccc3c2Cl)n[nH]c1=S,43.3,83.3,2,98.5,/,1
Cc1cc(C(=O)CSc2nnnn2-c2ccccc2)c(C)n1CCc1ccccc1,60.0,18.6*,0.37,84.2,/,1.1
Cc1ccc(-n2c(SCC(=O)Nc3ccc4c(c3)OCCO4)nnc2-c2ccco2)cc1,56.6,13.5*,-2.34,42.6*,-6.6,1
COc1cccc(N2CCN(Cc3ccsc3)CC2)c1,99.8,95.5,-0.04,102.5,/,1.2
CCCCNC(=S)Nc1ccccc1F,/,/,-0.07,/,/,/
SMILES,HUVEC prolif 384,H69AR growth 86K,Pyk2 oligo antag,Fibroblast inh,Jurkat viability,MT1-MMP txn act
COc1ccc(C(=O)c2c(C(F)(F)F)oc3c2C(=O)c2ccccc2C3=O)cc1,3.2*,81.5,-2.53,2.3*,/,0.8
O=C(Cn1c(=O)oc2ccccc21)Nc1nc(-c2ccccc2)cs1,/,/,-1.3,/,/,/
CCCc1cc(=O)[nH]c(Nc2ccc(N3CCCCC3)cc2)n1,112.5,87.5,-0.41,97.2,7.8,/
CCOC(=O)c1ccc(Oc2nc(NC)nc(Nc3ccccc3)n2)cc1,112.7,105.4,-1.21,100.9,/,1
Cc1cc(C)n(CC(O)Cn2c3ccc(Br)cc3c3cc(Br)ccc32)c(=O)n1 (centres undefined),21.2*,92.4,-0.79,96.2,/,1.1
CCOC(=O)c1c(NC(=O)CSc2n[nH]c(CNc3ccccc3)n2)sc(C)c1C,45.8,31.4*,-0.38,73.6,/,1.1
Fc1ccc(Cn2c(-c3cscn3)nc3ccccc32)c(Cl)c1,89.6,105.7,-0.67,81.0,/,1
CCn1cc(C(=O)NCc2ccc3c(c2)OCO3)c(=O)c2ccc(C)nc21,91.1,93.1,/,109.3,-1.4,1.1
O=C(CCN1C(=O)C2C3C=CC(C3)C2C1=O)NC1CCCc2ccccc21 (centres undefined),76.9,71.3,0.18,95.5,0.6,1
Cc1ccc2nc(N(CCCN(C)C)C(=O)c3sc4ccccc4c3Cl)sc2c1,/,/,-0.14,/,/,/
CC(C)C1C(c2ccccc2)N(C)C(c2ccccc2)CC1(O)c1ccccc1 (centres undefined),60.6,19.7*,0.01,82.9,/,1.2
O=C(NCc1nc2ccccc2[nH]1)[C@H]1C[C@@H]1[C@H](NP(=O)(c1ccccc1)c1ccccc1)c1ccccc1,/,/,/,/,/,1.2
Cc1ccc2c(c1)CCCN2C(=O)c1cc2ccccc2oc1=O,106.9,91.2,0.44,100.5,/,1
COc1ccc(S(=O)(=O)N2CCCN(CC(=O)Nc3ccc(OC)c(Cl)c3)CC2)cc1,97.7,2.1*,0.35,103.1,2.1,1
O=S(=O)(c1ccc(Cl)s1)N1CCCc2cccc(O)c21,/,/,-0.23,/,/,/
Cc1ccccc1S(=O)(=O)Cc1ccc(C(=O)N2CC(C)CC(C)C2)o1 (centres undefined),113.4,98.5,/,98.4,2.2,1.2
CC(=O)N1CC2(CC2)CC1c1ccccc1 (centres undefined),/,/,/,/,/,1.1
CCCCCn1c(N2CCC(Cc3ccccc3)CC2)nc2c1c(=O)[nH]c(=O)n2C,7.5*,19.6*,/,93.1,-3.5,1.3
COc1ccc(NC(=O)C(CC(C)C)NC(=O)c2ccccc2C)cn1 (centres undefined),88.4,91.1,-0.16,/,1.8,1
O=S(=O)(Nc1cccc2cccnc12)c1ccc(S(=O)(=O)N2CCCC2)cc1,54.0,6.0*,-1.89,57.1,11.0,1.2
Brc1ccc(Nc2nc3ccccc3n3nnnc23)cc1,47.5,35.8*,/,78.5,/,1.3
C=CCOc1ccc(C(=O)N(Cc2ccc(N(C)C)cc2)C2CCS(=O)(=O)C2)cc1 (centres undefined),95.2,76.5,-0.18,101.1,3.8,1.1
